Tests used:
[1] = Antiproliferative activity against mouse 32D cells transfected with p210 cells expressing Bcr-abl assessed as proliferation after 48 hrs by MTT assay; assay type: cell-based
[2] = Antiproliferative activity against mouse 32D Bcr-abl negative cells assessed as proliferation after 48 hrs by MTT assay
HL-60 = assay: Antiproliferative activity against human HL60 Bcr-abl negative cells assessed as cell viability after 48 hrs by MTT assay; assay type: functional, cell-based; conditions: HL-60, 48 h
Summary of the method: (§1)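 Cells seeded at 0.3–0.6 × 10^6/ml in duplicate or triplicate with increasing compound (0.005–10 μM), 37 °C, 5% CO2, 48 h. Viability by MTT dye reduction, expressed as % growth of DMSO-treated cells; IC50 from dose-response curves. Ba/F3 lines carry geneticin selection (1 mg/ml) in RPMI-1640/10% FBS; parental Ba/F3 kept with 10 U/ml murine IL-3.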

K562 = assay: Antiproliferative activity against human K562 expressing Bcr-abl assessed as proliferation after 48 hrs by MTT assay; assay type: functional, cell-based; conditions: K562, 48 h; summary of the method: as §1
Jurkat = assay: Antiproliferative activity against human Jurkat Bcr-abl negative cells assessed as proliferation after 48 hrs by MTT assay; assay type: functional, cell-based; summary of the method: as §1
[3] = Antiproliferative activity against human SUP-B15 expressing Bcr-abl assessed as proliferation after 48 hrs by MTT assay; assay type: functional; conditions: SUP-B15, 48 h; summary of the method: as §1
[4] = Antiproliferative activity against human M07e Bcr-abl negative cells expressing stem cell factor assessed as proliferation after 48 hrs by MTT assay; assay type: functional, cell-based; conditions: M-07e
Summary of the method: (§2)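 Human megakaryoblastic Mo7e cells grown in RPMI-1640, 20% FBS, with either 5 ng/ml human GM-CSF or 200 ng/ml stem cell factor (c-kit-driven growth). Compound up to 10 μM, 48 h at 37 °C; viability read by MTT reduction relative to DMSO-treated cells.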

[5] = Antiproliferative activity against human M07e Bcr-abl negative cells expressing granulocyte-macrophage colony stimulating factor assessed as proliferation after 48 hrs by MTT assay; assay type: functional, cell-based; conditions: M-07e; summary of the method: as §2
[6] = Antiproliferative activity against mouse BA/F3 Bcr-abl negative cells expressing TPR-MET kinase assessed as proliferation after 48 hrs by MTT assay; assay type: functional, cell-based; conditions: BaF3, 48 h; summary of the method: as §1
[7] = Antiproliferative activity against mouse BA/F3 Bcr-abl negative cells expressing Tel-JAK1 kinase assessed as proliferation after 48 hrs by MTT assay; assay type: functional, cell-based; conditions: BaF3, 48 h; summary of the method: as §1
[8] = Antiproliferation activity against mouse BA/F3 cells expressing Bcr-abl A334l mutant assessed as cell viability after 48 hrs by MTT assay; assay type: functional, cell-based; conditions: BaF3, 48 h, in the assay text read “A344L” for “A334l”; summary of the method: as §1
[9] = Antiproliferation activity against mouse BA/F3 cells expressing Bcr-abl A337N mutant assessed as cell viability after 48 hrs by MTT assay; assay type: functional, cell-based; conditions: BaF3, 48 h; summary of the method: as §1
[10] = target: Mitogen-activated protein kinase 12 (Homo sapiens) (UniProt P53778); assay: Inhibition of human SAPK3 activity at 10 uM by radiometric assay
[11] = target: BDNF/NT-3 growth factors receptor (Homo sapiens) (UniProt Q16620); assay: Inhibition of human TrkB activity at 10 uM by radiometric assay
[12] = target: Angiopoietin-1 receptor (Homo sapiens) (UniProt Q02763); assay: Inhibition of human Tie2 activity at 10 uM by radiometric assay
[13] = target: Platelet-derived growth factor receptor beta (Homo sapiens) (UniProt P09619); assay: Inhibition of human PDGFR-beta activity at 10 uM by radiometric assay
[14] = target: Ribosomal protein S6 kinase alpha-1 (Homo sapiens) (UniProt Q15418); assay: Inhibition of human Rsk1 activity at 10 uM by radiometric assay
[15] = target: Serine/threonine-protein kinase D2 (Homo sapiens) (UniProt Q9BZL6); assay: Inhibition of human PKD2 activity at 10 uM by radiometric assay
[16] = target: Protein kinase C alpha type (Homo sapiens) (UniProt P17252); assay: Inhibition of human PKCalpha activity at 10 uM by radiometric assay
[17] = target: RAC-alpha serine/threonine-protein kinase (Homo sapiens) (UniProt P31749); assay: Inhibition of human PKBalpha activity at 10 uM by radiometric assay
[18] = target: MAP kinase-activated protein kinase 2 (Homo sapiens) (UniProt P49137); assay: Inhibition of human MAPKAP-K2 activity at 10 uM by radiometric assay
[19] = target: Mitogen-activated protein kinase 1 (Homo sapiens) (UniProt P28482); assay: Inhibition of human MAPK1 activity at 10 uM by radiometric assay
[20] = target: Mitogen-activated protein kinase 9 (Homo sapiens) (UniProt P45984); assay: Inhibition of human JNK2alpha2 activity at 10 uM by radiometric assay
[21] = target: RAF proto-oncogene serine/threonine-protein kinase (Homo sapiens) (UniProt P04049); assay: Inhibition of human c-RAF activity at 10 uM by radiometric assay
[22] = target: Serine/threonine-protein kinase Chk2 (Homo sapiens) (UniProt O96017); assay: Inhibition of human CHK2 activity at 10 uM by radiometric assay
[23] = target: Mast/stem cell growth factor receptor Kit (Homo sapiens) (UniProt P10721); assay: Inhibition of human c-kit activity at 10 uM by radiometric assay
[24] = target: Vascular endothelial growth factor receptor 2 (Homo sapiens) (UniProt P35968); assay: Inhibition of human KDR activity at 10 uM by radiometric assay
[25] = target: Insulin receptor (Homo sapiens) (UniProt P06213); assay: Inhibition of human IR activity at 10 uM by radiometric assay
[26] = target: Insulin-like growth factor 1 receptor (Homo sapiens) (UniProt P08069); assay: Inhibition of human IGF-1R activity at 10 uM by radiometric assay
[27] = target: Vascular endothelial growth factor receptor 3 (Homo sapiens) (UniProt P35916); assay: Inhibition of human Flt-4 activity at 10 uM by radiometric assay
[28] = target: Fibroblast growth factor receptor 3 (Homo sapiens) (UniProt P22607); assay: Inhibition of human FGFR3 activity at 10 uM by radiometric assay
[29] = target: Tyrosine-protein kinase ZAP-70 (Homo sapiens) (UniProt P43403); assay: Inhibition of human ZAP-70 activity at 10 uM by radiometric assay
[30] = target: Tyrosine-protein kinase CSK (Homo sapiens) (UniProt P41240); assay: Inhibition of human CSK activity at 10 uM by radiometric assay
[31] = target: Tyrosine-protein kinase BTK (Homo sapiens) (UniProt Q06187); assay: Inhibition of human BTK activity at 10 uM by radiometric assay
[32] = target: Cytoplasmic tyrosine-protein kinase BMX (Homo sapiens) (UniProt P51813); assay: Inhibition of human Bmx activity at 10 uM by radiometric assay
[33] = target: cAMP-dependent protein kinase catalytic subunit beta (Homo sapiens) (UniProt P22694); conditions: 10 uM
[34] = target: Serine/threonine-protein kinase 3 (Homo sapiens) (UniProt Q13188); conditions: 10 uM
[35] = target: Platelet-derived growth factor receptor alpha (Homo sapiens) (UniProt P16234); conditions: 10 uM
Chain of Platelet-derived growth factor receptor alpha (Homo sapiens) (P16234 whole entry): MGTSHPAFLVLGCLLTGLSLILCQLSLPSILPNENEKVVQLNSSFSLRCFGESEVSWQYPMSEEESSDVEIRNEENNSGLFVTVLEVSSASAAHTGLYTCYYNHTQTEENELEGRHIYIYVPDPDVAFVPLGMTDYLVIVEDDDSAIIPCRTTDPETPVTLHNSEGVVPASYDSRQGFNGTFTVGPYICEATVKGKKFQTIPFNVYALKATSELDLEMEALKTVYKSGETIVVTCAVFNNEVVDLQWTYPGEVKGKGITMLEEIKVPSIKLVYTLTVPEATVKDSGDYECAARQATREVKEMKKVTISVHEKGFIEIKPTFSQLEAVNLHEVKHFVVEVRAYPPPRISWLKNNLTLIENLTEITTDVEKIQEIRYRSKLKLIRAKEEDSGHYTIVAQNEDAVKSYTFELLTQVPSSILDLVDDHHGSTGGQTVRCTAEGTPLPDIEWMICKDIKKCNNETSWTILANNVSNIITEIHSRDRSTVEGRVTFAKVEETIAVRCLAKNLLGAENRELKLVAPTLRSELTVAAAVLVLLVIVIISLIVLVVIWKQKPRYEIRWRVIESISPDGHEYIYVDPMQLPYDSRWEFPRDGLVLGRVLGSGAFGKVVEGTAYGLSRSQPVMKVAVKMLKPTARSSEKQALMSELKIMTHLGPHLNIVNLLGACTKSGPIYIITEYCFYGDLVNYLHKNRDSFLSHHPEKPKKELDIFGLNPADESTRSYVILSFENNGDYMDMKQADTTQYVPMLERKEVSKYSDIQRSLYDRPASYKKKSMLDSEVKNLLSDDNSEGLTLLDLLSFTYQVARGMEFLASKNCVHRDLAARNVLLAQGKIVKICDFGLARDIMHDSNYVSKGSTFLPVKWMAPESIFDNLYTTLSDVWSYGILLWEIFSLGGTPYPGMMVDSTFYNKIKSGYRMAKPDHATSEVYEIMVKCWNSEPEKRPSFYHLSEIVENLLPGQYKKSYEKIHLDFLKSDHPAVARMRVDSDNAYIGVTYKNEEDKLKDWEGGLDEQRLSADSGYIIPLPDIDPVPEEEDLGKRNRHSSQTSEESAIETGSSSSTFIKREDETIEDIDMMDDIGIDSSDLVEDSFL

Chain of Mitogen-activated protein kinase 12 (Homo sapiens) (P53778 whole entry): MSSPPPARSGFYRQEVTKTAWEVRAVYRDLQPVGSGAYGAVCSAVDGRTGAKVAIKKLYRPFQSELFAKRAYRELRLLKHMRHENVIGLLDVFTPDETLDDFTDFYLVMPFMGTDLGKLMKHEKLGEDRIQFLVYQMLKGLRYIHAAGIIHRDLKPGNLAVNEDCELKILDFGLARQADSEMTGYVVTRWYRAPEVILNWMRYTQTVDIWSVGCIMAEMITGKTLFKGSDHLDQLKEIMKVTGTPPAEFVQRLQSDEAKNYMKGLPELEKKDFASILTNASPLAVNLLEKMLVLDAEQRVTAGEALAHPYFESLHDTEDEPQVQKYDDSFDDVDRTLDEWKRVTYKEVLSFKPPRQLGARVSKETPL
Chain of Tyrosine-protein kinase ZAP-70 (Homo sapiens) (P43403 whole entry): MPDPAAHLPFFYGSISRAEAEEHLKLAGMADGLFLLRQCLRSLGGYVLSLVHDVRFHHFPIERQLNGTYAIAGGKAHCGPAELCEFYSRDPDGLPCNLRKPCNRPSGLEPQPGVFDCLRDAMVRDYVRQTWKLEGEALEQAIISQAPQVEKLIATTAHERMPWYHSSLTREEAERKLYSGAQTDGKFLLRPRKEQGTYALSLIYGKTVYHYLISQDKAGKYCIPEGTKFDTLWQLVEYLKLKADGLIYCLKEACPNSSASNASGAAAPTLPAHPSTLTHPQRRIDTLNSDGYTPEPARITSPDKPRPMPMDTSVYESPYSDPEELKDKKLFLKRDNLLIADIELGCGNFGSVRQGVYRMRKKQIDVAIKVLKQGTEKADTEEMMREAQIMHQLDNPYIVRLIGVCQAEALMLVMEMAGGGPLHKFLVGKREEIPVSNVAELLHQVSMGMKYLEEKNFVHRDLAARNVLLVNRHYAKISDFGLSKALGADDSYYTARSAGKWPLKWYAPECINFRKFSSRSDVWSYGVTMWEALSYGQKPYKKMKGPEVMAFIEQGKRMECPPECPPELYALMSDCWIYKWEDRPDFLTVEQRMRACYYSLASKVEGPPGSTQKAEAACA
Chain of Insulin receptor (Homo sapiens) (P06213 28-758 limits assumed): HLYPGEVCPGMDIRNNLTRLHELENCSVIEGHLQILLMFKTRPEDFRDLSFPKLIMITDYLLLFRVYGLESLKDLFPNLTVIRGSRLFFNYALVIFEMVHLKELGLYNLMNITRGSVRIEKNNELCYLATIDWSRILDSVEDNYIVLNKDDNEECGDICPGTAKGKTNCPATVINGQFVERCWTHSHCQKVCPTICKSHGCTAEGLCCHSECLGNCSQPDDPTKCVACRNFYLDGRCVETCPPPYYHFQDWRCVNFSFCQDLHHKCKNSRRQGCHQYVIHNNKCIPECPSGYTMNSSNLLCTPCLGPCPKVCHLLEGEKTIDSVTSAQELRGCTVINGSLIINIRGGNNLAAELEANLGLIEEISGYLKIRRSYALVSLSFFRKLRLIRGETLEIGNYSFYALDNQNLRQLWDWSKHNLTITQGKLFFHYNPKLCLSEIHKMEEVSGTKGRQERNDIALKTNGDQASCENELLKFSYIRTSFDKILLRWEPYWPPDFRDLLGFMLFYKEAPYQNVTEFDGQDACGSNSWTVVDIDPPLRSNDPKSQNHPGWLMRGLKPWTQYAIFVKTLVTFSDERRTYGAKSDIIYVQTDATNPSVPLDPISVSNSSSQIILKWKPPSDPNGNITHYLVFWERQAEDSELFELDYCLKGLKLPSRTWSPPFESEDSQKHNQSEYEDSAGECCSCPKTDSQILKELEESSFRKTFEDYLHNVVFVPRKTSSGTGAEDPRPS
Chain of Insulin receptor (Homo sapiens) (P06213 763-1382 limits assumed): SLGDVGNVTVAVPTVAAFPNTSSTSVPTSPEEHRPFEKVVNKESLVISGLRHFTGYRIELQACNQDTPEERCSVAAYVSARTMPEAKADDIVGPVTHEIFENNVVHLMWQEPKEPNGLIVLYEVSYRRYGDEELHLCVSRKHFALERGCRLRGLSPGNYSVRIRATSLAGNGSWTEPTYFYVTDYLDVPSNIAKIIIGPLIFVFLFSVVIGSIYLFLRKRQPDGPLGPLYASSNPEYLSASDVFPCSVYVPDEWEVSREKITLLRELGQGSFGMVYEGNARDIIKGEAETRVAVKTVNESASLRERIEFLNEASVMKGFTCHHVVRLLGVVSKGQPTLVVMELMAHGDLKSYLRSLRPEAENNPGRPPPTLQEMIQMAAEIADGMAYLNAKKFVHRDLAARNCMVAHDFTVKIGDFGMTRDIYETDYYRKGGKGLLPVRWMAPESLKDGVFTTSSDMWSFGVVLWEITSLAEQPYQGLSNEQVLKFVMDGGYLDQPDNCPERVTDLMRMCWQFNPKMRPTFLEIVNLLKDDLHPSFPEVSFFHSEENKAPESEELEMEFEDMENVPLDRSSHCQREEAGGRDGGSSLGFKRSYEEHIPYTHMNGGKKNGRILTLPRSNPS
Chain of Vascular endothelial growth factor receptor 2 (Homo sapiens) (P35968 whole entry): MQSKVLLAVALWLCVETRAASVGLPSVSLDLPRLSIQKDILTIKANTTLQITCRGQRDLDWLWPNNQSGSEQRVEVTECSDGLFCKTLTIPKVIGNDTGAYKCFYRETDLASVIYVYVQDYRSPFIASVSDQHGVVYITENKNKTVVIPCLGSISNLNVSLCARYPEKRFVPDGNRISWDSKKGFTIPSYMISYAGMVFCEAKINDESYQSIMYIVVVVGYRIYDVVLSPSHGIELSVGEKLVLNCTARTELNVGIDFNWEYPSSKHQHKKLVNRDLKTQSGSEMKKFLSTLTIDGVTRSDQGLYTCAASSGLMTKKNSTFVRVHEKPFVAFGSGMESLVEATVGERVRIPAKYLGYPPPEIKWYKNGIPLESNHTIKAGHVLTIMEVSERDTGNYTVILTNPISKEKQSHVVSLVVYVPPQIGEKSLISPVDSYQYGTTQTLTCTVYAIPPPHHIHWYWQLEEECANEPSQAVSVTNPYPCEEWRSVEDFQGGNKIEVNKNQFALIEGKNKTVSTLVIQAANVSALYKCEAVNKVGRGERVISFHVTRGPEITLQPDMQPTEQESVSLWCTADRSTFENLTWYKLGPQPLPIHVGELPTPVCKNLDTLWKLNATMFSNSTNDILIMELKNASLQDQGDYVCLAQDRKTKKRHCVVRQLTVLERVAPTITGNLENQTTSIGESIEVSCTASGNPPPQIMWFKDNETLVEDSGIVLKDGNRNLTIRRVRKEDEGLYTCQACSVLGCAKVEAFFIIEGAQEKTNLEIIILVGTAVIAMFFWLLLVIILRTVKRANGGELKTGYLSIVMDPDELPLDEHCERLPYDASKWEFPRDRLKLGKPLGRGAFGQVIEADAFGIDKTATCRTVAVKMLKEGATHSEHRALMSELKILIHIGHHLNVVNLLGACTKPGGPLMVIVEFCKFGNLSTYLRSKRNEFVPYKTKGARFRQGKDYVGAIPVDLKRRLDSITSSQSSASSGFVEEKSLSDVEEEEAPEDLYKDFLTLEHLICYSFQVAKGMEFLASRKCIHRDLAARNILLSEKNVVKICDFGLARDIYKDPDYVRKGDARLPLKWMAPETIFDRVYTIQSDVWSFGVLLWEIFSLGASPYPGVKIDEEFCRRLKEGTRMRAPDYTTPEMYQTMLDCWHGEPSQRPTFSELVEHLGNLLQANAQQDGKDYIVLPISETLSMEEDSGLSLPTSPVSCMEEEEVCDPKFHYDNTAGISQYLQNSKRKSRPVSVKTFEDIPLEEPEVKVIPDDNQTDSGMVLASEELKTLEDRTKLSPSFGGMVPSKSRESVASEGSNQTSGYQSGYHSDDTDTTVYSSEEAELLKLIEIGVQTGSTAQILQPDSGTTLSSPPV

SMILES	IC50 [1] [nM]	IC50 [2] [nM]	IC50 (HL-60) [nM]	IC50 (K562) [nM]	IC50 (Jurkat) [nM]	IC50 [3] [nM]	IC50 [4] [nM]	IC50 [5] [nM]	IC50 [6] [nM]	IC50 [7] [nM]	IC50 [8] [nM]	IC50 [9] [nM]	inhibition [10] [%]	inhibition [11] [%]	inhibition [12] [%]	inhibition [13] [%]	inhibition [14] [%]	inhibition [15] [%]	inhibition [16] [%]	inhibition [17] [%]	further results
Cc1ccc(NC(=O)c2ccc(CN3CCN(C)CC3)cc2)cc1Nc1nccc(-c2cccnc2)n1 [IMATINIB]	112	> 10000	> 10000	109	> 10000	111	257	> 10000	> 10000	> 10000	962	339	7	34	66	43	58	11	17	46	inhibition [18]: 19%; inhibition [19]: 4%; inhibition [20]: 10%; inhibition [21]: 89%; inhibition [22]: 17%; inhibition [23]: 88%; inhibition [24]: 22%; inhibition [25]: 2%; inhibition [26]: 17%; inhibition [27]: 79%; inhibition [28]: 27%; inhibition [29]: 29%; inhibition [30]: 2%; inhibition [31]: 19%; inhibition [32]: 27%; inhibition [33]: 1%; inhibition [34]: 15%; inhibition [35]: 89%
NC(=O)c1cccc(-c2cc(Nc3ccc(OC(F)(F)F)cc3)ncn2)c1	187	> 10000	> 10000	273	> 10000	268	> 10000	> 10000	> 10000	> 10000	2370	> 10000	0	4	2	18	0	55	0	7	inhibition [18]: 0%; inhibition [19]: 40%; inhibition [20]: 14%; inhibition [21]: 0%; inhibition [22]: 0%; inhibition [23]: 39%; inhibition [24]: 23%; inhibition [25]: 26%; inhibition [26]: 28%; inhibition [27]: 30%; inhibition [28]: 7%; inhibition [29]: 0%; inhibition [30]: 0%; inhibition [31]: 7%; inhibition [32]: 7%; inhibition [33]: 0%; inhibition [34]: 0%; inhibition [35]: 0%

Source: ChEMBL document CHEMBL1240306, “Allosteric inhibitors of Bcr-abl-dependent cell proliferation” (Nat Chem Biol, 2006)
